Test results: ChEMBL document CHEMBL1122253, “Optically active catecholimidazolines: a study of steric interactions at alpha-adrenoreceptors” (1983)

What was measured:
[1] = organism: Rattus norvegicus; test: Relative value for maximum contraction (10e-5 = 1.0, phenylephrine) of rat aorta.; assay type: functional
Method in brief: (§1)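 Thoracic aorta: the 2-cm segment distal to the first intercostal artery, cut into strips at 75–80° to the lumen. Strips kept in PSS gassed with 95% O2/5% CO2 […], under 2-g tension with isometric force recording. After 1 h equilibration, one half-maximal phenylephrine challenge, then 1 h re-equilibration. Cumulative concentration-effect curves used about threefold steps, with washout and at least 1 h between curves.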

[2] = organism: Rattus norvegicus; test: Negative Log of ED50 used to stimulate alpha adrenergic activity in rat aorta
[3] = organism: Rattus norvegicus; test: Negative Log of ED50 used to inhibit alpha adrenergic activity in rat aorta; assay type: functional; method in brief: as §1

| SMILES | IA [1] | pED50 [2] | pED50 [3] |
| --- | --- | --- | --- |
| CN1CC[N+](C)=C1Cc1ccc(O)c(O)c1.Cl.F[B-](F)(F)F | 0.81 | 5.54 |  |
| Cl.Oc1ccc(CC2=NCCN2)cc1O | 1 | 8.59 |  |
| Cl.Oc1ccc(CC2=NC[C@@H](Cc3ccccc3)N2)cc1O | 0.91 | 4.44 |  |
| Cl.Oc1ccc(CC2=NC[C@H](Cc3ccccc3)N2)cc1O | 1 | 4.33 |  |
| Cl.Oc1ccc([C@H](O)C2=NCCN2)cc1O | 1 | 7.67 |  |
| Cl.Oc1ccc([C@@H](O)C2=NCCN2)cc1O | 1 | 8.59 |  |
| CN1CCN=C1Cc1ccc(O)c(O)c1.Cl | 0.85 |  | 5.84 |
| C[C@@H]1CN=C(Cc2ccc(O)c(O)c2)N1.Cl | 0.74 | 6.29 |  |
| C[C@H]1CN=C(Cc2ccc(O)c(O)c2)N1.Cl | 1 | 6.32 |  |
